Activity calls are given as the source filed them. No cut-off for these calls is given here.
Experiments:
T47D [1] = test: Inhibition of PR-A gene expression in human T47D cells at 25 nM by syber green assay in presence of 10 nM estradiol; type: functional, cell-based
T47D [2] = test: Inhibition of PR-B gene expression in human T47D cells at 25 nM by syber green assay in presence of 10 nM estradiol; type: functional, cell-based
T47D [3] = test: Inhibition of PR-A mRNA gene expression in human T47D cells at 100 nM by syber green assay; type: functional
Outline: (§1)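 T47D cells plated at 80,000/well without antibiotics two days before Oligofectamine transfection with agRNA duplex (25 or 100 nM final); medium changed at 24 h, harvest day 5 unless stated otherwise. TRIzol total RNA; PR mRNA by real-time PCR with SYBR Green: 50 °C 2 min, 95 °C 10 min, 40 cycles 95 °C 15 s/60 °C 1 min.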

T47D [4] = test: Inhibition of PR-B mRNA gene expression in human T47D cells at 100 nM by syber green assay; type: functional
Outline: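 T47D cells in RPMI-1640 with 10% FBS, NEAA, insulin, 37 °C, 5% CO2. Plated two days before transfection without antibiotics. Oligofectamine-mediated duplex RNA transfection at 100 nM final, medium changed at 24 h, harvest five days post-transfection. Total RNA extracted with TRIzol. hPR mRNA quantified by SYBR Green qPCR: 50 °C 2 min, 95 °C 10 min, then 40 cycles of 95 °C 15 s / 60 °C 1 min.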

T47D [5] = test: Inhibition of androgen receptor expression in human T47D cells after 12 days at 100 nM by syber green assay; type: functional, cell-based
Outline: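 AR expression in T47D cells, grown in RPMI-1640 with 10% FBS, NEAA and insulin. Plated antibiotic-free two days before Oligofectamine transfection with 100 nM duplex RNA; medium replaced after 24 h. TRIzol total RNA. SYBR Green real-time PCR: 50 °C 2 min, 95 °C 10 min, 40 cycles of 95 °C 15 s and 60 °C 1 min.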

T47D [6] = test: Inhibition of PR-A gene expression in human T47D cells at 25 nM by syber green assay; type: functional; outline: as §1
T47D [7] = test: Inhibition of PR-B gene expression in human T47D cells at 25 nM by syber green assay; type: functional; outline: as §1

Cc1cn(CC(=O)N(CCNC(=O)CN(CCNC(=O)CN(CCNC(=O)CN(CCNC(=O)CN(CCNC(=O)CN(CCNC(=O)CN(CCNC(=O)CN(CCNC(=O)CN(CCNC(=O)CN(CCNC(=O)CN(CCNC(=O)CN(CCNC(=O)CN(CCNC(=O)CN(CCNC(=O)CN(CCNC(=O)CN(CCNC(=O)CN(CCNC(=O)CN(CCNC(=O)CN(CCNC(=O)CN(CCNC(=O)CN)C(=O)Cn2cnc3c(=O)[nH]c(N)nc32)C(=O)Cn2ccc(N)nc2=O)C(=O)Cn2ccc(=O)[nH]c2=O)C(=O)Cn2ccc(N)nc2=O)C(=O)Cn2ccc(=O)[nH]c2=O)C(=O)Cn2ccc(N)nc2=O)C(=O)Cn2ccc(N)nc2=O)C(=O)Cn2cnc3c(N)ncnc32)C(=O)Cn2ccc(N)nc2=O)C(=O)Cn2ccc(N)nc2=O)C(=O)Cn2ccc(=O)[nH]c2=O)C(=O)Cn2ccc(N)nc2=O)C(=O)Cn2ccc(N)nc2=O)C(=O)Cn2ccc(N)nc2=O)C(=O)Cn2cnc3c(N)ncnc32)C(=O)Cn2cnc3c(=O)[nH]c(N)nc32)C(=O)Cn2ccc(N)nc2=O)C(=O)Cn2cnc3c(=O)[nH]c(N)nc32)C(=O)Cn2ccc(N)nc2=O)CC(=O)NCCN(CC(=O)NCC(=O)O)C(=O)Cn2cc(C)c(=O)[nH]c2=O)c(=O)[nH]c1=O
inhibition (T47D [1]): Active | inhibition (T47D [2]): Active | inhibition at 0.1 µM (T47D [3]): 92% | inhibition at 0.1 µM (T47D [4]): 92% | inhibition (T47D [5]): Active

Cc1cn(CC(=O)N(CCNC(=O)CN(CCNC(=O)CN(CCNC(=O)CN(CCNC(=O)CN(CCNC(=O)CN(CCNC(=O)CN(CCNC(=O)CN(CCNC(=O)CN(CCNC(=O)CN(CCNC(=O)CN(CCNC(=O)CN(CCNC(=O)CN(CCNC(=O)CN(CCNC(=O)CN(CCNC(=O)CN(CCNC(=O)CN(CCNC(=O)CN(CCNC(=O)CN(CCNC(=O)CN(CCNC(=O)CN)C(=O)Cn2ccc(N)nc2=O)C(=O)Cn2cnc3c(N)ncnc32)C(=O)Cn2ccc(N)nc2=O)C(=O)Cn2ccc(N)nc2=O)C(=O)Cn2ccc(=O)[nH]c2=O)C(=O)Cn2ccc(N)nc2=O)C(=O)Cn2ccc(N)nc2=O)C(=O)Cn2ccc(N)nc2=O)C(=O)Cn2cnc3c(N)ncnc32)C(=O)Cn2cnc3c(=O)[nH]c(N)nc32)C(=O)Cn2ccc(N)nc2=O)C(=O)Cn2cnc3c(=O)[nH]c(N)nc32)C(=O)Cn2ccc(N)nc2=O)C(=O)Cn2ccc(N)nc2=O)C(=O)Cn2ccc(N)nc2=O)C(=O)Cn2ccc(N)nc2=O)C(=O)Cn2ccc(N)nc2=O)C(=O)Cn2ccc(=O)[nH]c2=O)C(=O)Cn2ccc(N)nc2=O)CC(=O)NCCN(CC(=O)NCC(=O)O)C(=O)Cn2cc(C)c(=O)[nH]c2=O)c(=O)[nH]c1=O
inhibition (T47D [1]): Active | inhibition (T47D [2]): Active | inhibition at 0.1 µM (T47D [3]): 100% | inhibition at 0.1 µM (T47D [4]): 100% | inhibition (T47D [5]): Active

Cc1cn(CC(=O)N(CCNC(=O)CN(CCNC(=O)CN(CCNC(=O)CN(CCNC(=O)CN(CCNC(=O)CN(CCNC(=O)CN(CCNC(=O)CN(CCNC(=O)CN(CCNC(=O)CN(CCNC(=O)CN(CCNC(=O)CN(CCNC(=O)CN(CCNC(=O)CN(CCNC(=O)CN(CCNC(=O)CN(CCNC(=O)CN(CCNC(=O)CN(CCNC(=O)CN(CCNC(=O)CN(CCNC(=O)CN)C(=O)Cn2cnc3c(=O)[nH]c(N)nc32)C(=O)Cn2ccc(=O)[nH]c2=O)C(=O)Cn2ccc(=O)[nH]c2=O)C(=O)Cn2cnc3c(N)ncnc32)C(=O)Cn2cnc3c(=O)[nH]c(N)nc32)C(=O)Cn2cnc3c(N)ncnc32)C(=O)Cn2cnc3c(N)ncnc32)C(=O)Cn2cnc3c(N)ncnc32)C(=O)Cn2cnc3c(=O)[nH]c(N)nc32)C(=O)Cn2ccc(N)nc2=O)C(=O)Cn2ccc(=O)[nH]c2=O)C(=O)Cn2cnc3c(=O)[nH]c(N)nc32)C(=O)Cn2ccc(=O)[nH]c2=O)C(=O)Cn2ccc(N)nc2=O)C(=O)Cn2ccc(=O)[nH]c2=O)C(=O)Cn2cnc3c(=O)[nH]c(N)nc32)C(=O)Cn2cnc3c(=O)[nH]c(N)nc32)C(=O)Cn2ccc(N)nc2=O)C(=O)Cn2ccc(N)nc2=O)CC(=O)NCCN(CC(=O)NCC(=O)O)C(=O)Cn2cc(C)c(=O)[nH]c2=O)c(=O)[nH]c1=O
inhibition at 0.025 µM (T47D [6]): < 20% | inhibition at 0.025 µM (T47D [7]): < 20% | inhibition (T47D [1]): Active | inhibition (T47D [2]): Active | inhibition at 0.1 µM (T47D [3]): < 20% | inhibition at 0.1 µM (T47D [4]): < 20%

Cc1cn(CC(=O)N(CCNC(=O)CN(CCNC(=O)CN(CCNC(=O)CN(CCNC(=O)CN(CCNC(=O)CN(CCNC(=O)CN(CCNC(=O)CN(CCNC(=O)CN(CCNC(=O)CN(CCNC(=O)CN(CCNC(=O)CN(CCNC(=O)CN(CCNC(=O)CN(CCNC(=O)CN(CCNC(=O)CN(CCNC(=O)CN(CCNC(=O)CN(CCNC(=O)CN(CCNC(=O)CN(CCNC(=O)CN)C(=O)Cn2cnc3c(N)ncnc32)C(=O)Cn2cnc3c(=O)[nH]c(N)nc32)C(=O)Cn2cnc3c(=O)[nH]c(N)nc32)C(=O)Cn2ccc(N)nc2=O)C(=O)Cn2cnc3c(=O)[nH]c(N)nc32)C(=O)Cn2ccc(=O)[nH]c2=O)C(=O)Cn2ccc(=O)[nH]c2=O)C(=O)Cn2cnc3c(=O)[nH]c(N)nc32)C(=O)Cn2ccc(=O)[nH]c2=O)C(=O)Cn2ccc(=O)[nH]c2=O)C(=O)Cn2cnc3c(N)ncnc32)C(=O)Cn2cnc3c(=O)[nH]c(N)nc32)C(=O)Cn2cnc3c(N)ncnc32)C(=O)Cn2cnc3c(N)ncnc32)C(=O)Cn2cnc3c(N)ncnc32)C(=O)Cn2cnc3c(=O)[nH]c(N)nc32)C(=O)Cn2ccc(N)nc2=O)C(=O)Cn2ccc(=O)[nH]c2=O)C(=O)Cn2cnc3c(=O)[nH]c(N)nc32)CC(=O)NCCN(CC(=O)NCC(=O)O)C(=O)Cn2cc(C)c(=O)[nH]c2=O)c(=O)[nH]c1=O
inhibition at 0.025 µM (T47D [6]): 57% | inhibition at 0.025 µM (T47D [7]): 73% | inhibition (T47D [1]): Active | inhibition (T47D [2]): Active | inhibition at 0.1 µM (T47D [3]): 80% | inhibition at 0.1 µM (T47D [4]): 99%

Cc1cn(CC(=O)N(CCNC(=O)CN(CCNC(=O)CN(CCNC(=O)CN(CCNC(=O)CN(CCNC(=O)CN(CCNC(=O)CN(CCNC(=O)CN(CCNC(=O)CN(CCNC(=O)CN(CCNC(=O)CN(CCNC(=O)CN(CCNC(=O)CN(CCNC(=O)CN(CCNC(=O)CN(CCNC(=O)CN(CCNC(=O)CN(CCNC(=O)CN(CCNC(=O)CN(CCNC(=O)CN(CCNC(=O)CN(CCNC(=O)CN)C(=O)Cn2cnc3c(=O)[nH]c(N)nc32)C(=O)Cn2ccc(=O)[nH]c2=O)C(=O)Cn2ccc(N)nc2=O)C(=O)Cn2ccc(=O)[nH]c2=O)C(=O)Cn2cnc3c(=O)[nH]c(N)nc32)C(=O)Cn2cnc3c(=O)[nH]c(N)nc32)C(=O)Cn2ccc(N)nc2=O)C(=O)Cn2ccc(N)nc2=O)C(=O)Cn2cnc3c(N)ncnc32)C(=O)Cn2cnc3c(=O)[nH]c(N)nc32)C(=O)Cn2ccc(=O)[nH]c2=O)C(=O)Cn2ccc(N)nc2=O)C(=O)Cn2ccc(N)nc2=O)C(=O)Cn2cnc3c(N)ncnc32)C(=O)Cn2ccc(N)nc2=O)C(=O)Cn2cnc3c(N)ncnc32)C(=O)Cn2cnc3c(=O)[nH]c(N)nc32)C(=O)Cn2ccc(N)nc2=O)C(=O)Cn2ccc(=O)[nH]c2=O)C(=O)Cn2cc(C)c(=O)[nH]c2=O)CC(=O)O)c(=O)[nH]c1=O
inhibition at 0.025 µM (T47D [6]): 67% | inhibition at 0.025 µM (T47D [7]): 73% | inhibition (T47D [1]): Active | inhibition (T47D [2]): Active | inhibition at 0.1 µM (T47D [3]): 67% | inhibition at 0.1 µM (T47D [4]): 88%

Cc1cn(CC(=O)N(CCNC(=O)CN(CCNC(=O)CN(CCNC(=O)CN(CCNC(=O)CN(CCNC(=O)CN(CCNC(=O)CN(CCNC(=O)CN(CCNC(=O)CN(CCNC(=O)CN(CCNC(=O)CN(CCNC(=O)CN(CCNC(=O)CN(CCNC(=O)CN(CCNC(=O)CN(CCNC(=O)CN(CCNC(=O)CN(CCNC(=O)CN(CCNC(=O)CN(CCNC(=O)CN(CCNC(=O)CN)C(=O)Cn2cnc3c(N)ncnc32)C(=O)Cn2cnc3c(N)ncnc32)C(=O)Cn2cnc3c(N)ncnc32)C(=O)Cn2cnc3c(=O)[nH]c(N)nc32)C(=O)Cn2ccc(N)nc2=O)C(=O)Cn2ccc(=O)[nH]c2=O)C(=O)Cn2cnc3c(=O)[nH]c(N)nc32)C(=O)Cn2ccc(=O)[nH]c2=O)C(=O)Cn2ccc(N)nc2=O)C(=O)Cn2ccc(=O)[nH]c2=O)C(=O)Cn2cnc3c(=O)[nH]c(N)nc32)C(=O)Cn2cnc3c(=O)[nH]c(N)nc32)C(=O)Cn2ccc(N)nc2=O)C(=O)Cn2ccc(N)nc2=O)C(=O)Cn2cnc3c(N)ncnc32)C(=O)Cn2cnc3c(=O)[nH]c(N)nc32)C(=O)Cn2ccc(=O)[nH]c2=O)C(=O)Cn2ccc(N)nc2=O)C(=O)Cn2ccc(N)nc2=O)CC(=O)NCCN(CC(=O)NCC(=O)O)C(=O)Cn2cc(C)c(=O)[nH]c2=O)c(=O)[nH]c1=O
inhibition at 0.025 µM (T47D [6]): < 20% | inhibition at 0.025 µM (T47D [7]): < 20% | inhibition (T47D [1]): Active | inhibition (T47D [2]): Active | inhibition at 0.1 µM (T47D [3]): < 20% | inhibition at 0.1 µM (T47D [4]): < 20%

— ChEMBL document CHEMBL1250442, “Inhibiting gene expression at transcription start sites in chromosomal DNA with antigene RNAs” (Nat Chem Biol, 2005)
